Key:
[1] = target: Multidrug resistance-associated protein 1 (Homo sapiens, UniProt P33527); experiment: Inhibition of MRP1 (unknown origin) overexpressed in MDCK cells using Calcein-AM as substrate preincubated for 30 mins followed by substrate addition measured after 30 mins by fluorescence based assay; assay type: cell-based
How it was run: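 MDCK-MRP1 cells, 30 000/well, grown overnight, then treated with compound (final 0.01 nM–100 µM, lower for very potent ones) in medium for 30 min at 37 °C. Calcein-AM added at 2.5 µM final for 30 min, then three ice-cold PBS washes. Fluorescence read at 485/535 nm against untreated cells. EC50 from fluorescence increase versus log dose, mean ± SEM of three experiments in duplicate.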

[2] = target: ATP-dependent translocase ABCB1 (Homo sapiens, UniProt P08183); experiment: Inhibition of MDR1 (unknown origin) overexpressed in MDCK cells using Calcein-AM as substrate preincubated for 30 mins followed by substrate addition measured after 30 mins by fluorescence based assay; assay type: cell-based
ATP-dependent translocase ABCB1, sequence (P08183 whole entry): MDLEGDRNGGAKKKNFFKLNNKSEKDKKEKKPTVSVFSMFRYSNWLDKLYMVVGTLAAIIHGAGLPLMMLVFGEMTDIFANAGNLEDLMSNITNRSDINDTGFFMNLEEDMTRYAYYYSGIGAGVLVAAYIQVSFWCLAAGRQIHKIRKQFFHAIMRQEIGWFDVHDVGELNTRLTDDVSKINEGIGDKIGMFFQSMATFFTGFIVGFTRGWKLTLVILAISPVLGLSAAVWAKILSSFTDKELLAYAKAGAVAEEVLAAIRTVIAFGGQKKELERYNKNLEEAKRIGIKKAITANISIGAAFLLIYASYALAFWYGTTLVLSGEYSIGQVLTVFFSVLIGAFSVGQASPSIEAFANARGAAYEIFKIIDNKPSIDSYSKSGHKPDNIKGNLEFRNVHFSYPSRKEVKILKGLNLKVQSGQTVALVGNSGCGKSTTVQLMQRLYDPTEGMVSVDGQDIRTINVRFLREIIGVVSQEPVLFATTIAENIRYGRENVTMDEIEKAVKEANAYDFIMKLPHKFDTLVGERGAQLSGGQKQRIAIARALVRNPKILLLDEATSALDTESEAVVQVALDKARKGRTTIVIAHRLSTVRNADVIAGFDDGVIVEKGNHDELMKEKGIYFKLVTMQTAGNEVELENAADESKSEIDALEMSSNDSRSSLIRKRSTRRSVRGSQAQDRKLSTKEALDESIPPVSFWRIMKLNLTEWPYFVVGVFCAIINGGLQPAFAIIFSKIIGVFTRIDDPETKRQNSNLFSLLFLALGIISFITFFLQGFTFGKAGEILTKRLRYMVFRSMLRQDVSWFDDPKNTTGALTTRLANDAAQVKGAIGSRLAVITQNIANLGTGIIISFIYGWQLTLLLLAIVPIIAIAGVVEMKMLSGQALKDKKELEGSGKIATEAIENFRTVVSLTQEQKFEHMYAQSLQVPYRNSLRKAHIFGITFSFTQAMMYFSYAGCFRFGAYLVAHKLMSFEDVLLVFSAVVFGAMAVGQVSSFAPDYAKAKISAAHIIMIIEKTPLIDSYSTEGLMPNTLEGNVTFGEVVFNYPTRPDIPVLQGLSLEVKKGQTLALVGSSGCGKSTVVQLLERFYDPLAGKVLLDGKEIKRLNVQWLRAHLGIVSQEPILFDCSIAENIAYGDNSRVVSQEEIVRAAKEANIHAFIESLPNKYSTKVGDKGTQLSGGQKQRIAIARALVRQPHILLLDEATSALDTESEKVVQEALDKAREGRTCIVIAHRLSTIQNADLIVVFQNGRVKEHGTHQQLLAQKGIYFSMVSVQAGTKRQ

[3] = target: T1, Broad substrate specificity ATP-binding cassette transporter ABCG2 (Homo sapiens, UniProt Q9UNQ0); experiment: Inhibition of BCRP (unknown origin) overexpressed in MDCK cells using Hoechst 33342 as substrate preincubated for 30 mins followed by substrate addition measured after 30 mins by fluorescence based assay; assay type: cell-based
T1 sequence (Q9UNQ0 whole entry): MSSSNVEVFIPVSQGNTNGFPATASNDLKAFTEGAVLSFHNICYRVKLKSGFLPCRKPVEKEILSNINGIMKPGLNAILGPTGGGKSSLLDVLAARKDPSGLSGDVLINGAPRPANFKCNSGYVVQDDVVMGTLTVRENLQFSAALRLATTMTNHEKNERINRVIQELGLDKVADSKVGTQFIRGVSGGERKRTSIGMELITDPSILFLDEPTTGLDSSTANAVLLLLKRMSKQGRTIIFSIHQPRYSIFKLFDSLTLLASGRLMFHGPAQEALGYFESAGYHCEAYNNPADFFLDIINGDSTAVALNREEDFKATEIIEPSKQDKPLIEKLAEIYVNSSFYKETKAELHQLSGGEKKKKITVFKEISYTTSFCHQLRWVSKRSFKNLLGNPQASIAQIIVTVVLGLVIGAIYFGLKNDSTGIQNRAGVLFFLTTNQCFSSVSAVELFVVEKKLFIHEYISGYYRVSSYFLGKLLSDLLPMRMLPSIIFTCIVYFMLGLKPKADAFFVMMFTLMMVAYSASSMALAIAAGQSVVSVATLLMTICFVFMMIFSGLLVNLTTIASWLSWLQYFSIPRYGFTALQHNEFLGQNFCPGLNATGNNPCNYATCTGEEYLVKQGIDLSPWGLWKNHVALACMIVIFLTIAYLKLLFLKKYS

[4] = Efflux ratio of apparent permeability across basal to apical membrane over apical to basal membrane in human Caco-2 cells at 100 uM incubated fro 120 mins by spectroscopy; assay type: ADME, cell-based
How it was run: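 Caco-2 grown 21 days on Transwell filters, with TEER checked daily (above 1000 Ω taken as optimal). Washed in HBSS and equilibrated 30 min at 37 °C, then compound at 100 µM added to the donor side (apical or basolateral), with fresh HBSS on the receiver side, for 120 min at 37 °C. Acceptor concentration by UV spectroscopy gives Papp (nm/s). Ratio = Papp BA/AB, three experiments in duplicate.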

[5] = Antiproliferative activity against doxorubicin-resistant human HT-29 cells at 1 to 10 uM incubated for 48 hrs relative to control; assay type: functional, doxorubicin-resistant human HT-29 cell; conditions: dose 1-10 µM
How it was run: (§1)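 Compound alone (1 μM and 10 μM), 48 h, on HT29 or on HT29/DX (the latter kept in 100 nM doxorubicin to hold resistance). Cells seeded 10 000/well, compound added after 24 h. Viability by MTT (0.5 mg/mL, 3–4 h), formazan in DMSO/EtOH 1:1, absorbance 570/630 nm. Three independent experiments in duplicate.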

HT-29 = experiment: Antiproliferative activity against human HT-29 cells at 1 to 10 uM incubated for 48 hrs relative to control; assay type: functional; conditions: dose 1-10 µM; how it was run: as §1
[6] = Potentiation of DOX-induced cytotoxicity against doxorubicin-resistant human HT-29 cells assessed as reduction in cell viability at 10 uM incubated for 48 hrs relative to control; assay type: functional, doxorubicin-resistant human HT-29 cell
How it was run: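 HT29/DX cells (10 000/well) were given compound at 1 or 10 µM together with 5 µM doxorubicin 24 h after seeding. After 48 h, viability by MTT (0.5 mg/mL, 3–4 h, 37 °C), read at 570/630 nm against untreated cells. Three independent experiments, technical duplicates; one-way ANOVA.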

Multidrug resistance-associated protein 1, sequence (P33527 whole entry): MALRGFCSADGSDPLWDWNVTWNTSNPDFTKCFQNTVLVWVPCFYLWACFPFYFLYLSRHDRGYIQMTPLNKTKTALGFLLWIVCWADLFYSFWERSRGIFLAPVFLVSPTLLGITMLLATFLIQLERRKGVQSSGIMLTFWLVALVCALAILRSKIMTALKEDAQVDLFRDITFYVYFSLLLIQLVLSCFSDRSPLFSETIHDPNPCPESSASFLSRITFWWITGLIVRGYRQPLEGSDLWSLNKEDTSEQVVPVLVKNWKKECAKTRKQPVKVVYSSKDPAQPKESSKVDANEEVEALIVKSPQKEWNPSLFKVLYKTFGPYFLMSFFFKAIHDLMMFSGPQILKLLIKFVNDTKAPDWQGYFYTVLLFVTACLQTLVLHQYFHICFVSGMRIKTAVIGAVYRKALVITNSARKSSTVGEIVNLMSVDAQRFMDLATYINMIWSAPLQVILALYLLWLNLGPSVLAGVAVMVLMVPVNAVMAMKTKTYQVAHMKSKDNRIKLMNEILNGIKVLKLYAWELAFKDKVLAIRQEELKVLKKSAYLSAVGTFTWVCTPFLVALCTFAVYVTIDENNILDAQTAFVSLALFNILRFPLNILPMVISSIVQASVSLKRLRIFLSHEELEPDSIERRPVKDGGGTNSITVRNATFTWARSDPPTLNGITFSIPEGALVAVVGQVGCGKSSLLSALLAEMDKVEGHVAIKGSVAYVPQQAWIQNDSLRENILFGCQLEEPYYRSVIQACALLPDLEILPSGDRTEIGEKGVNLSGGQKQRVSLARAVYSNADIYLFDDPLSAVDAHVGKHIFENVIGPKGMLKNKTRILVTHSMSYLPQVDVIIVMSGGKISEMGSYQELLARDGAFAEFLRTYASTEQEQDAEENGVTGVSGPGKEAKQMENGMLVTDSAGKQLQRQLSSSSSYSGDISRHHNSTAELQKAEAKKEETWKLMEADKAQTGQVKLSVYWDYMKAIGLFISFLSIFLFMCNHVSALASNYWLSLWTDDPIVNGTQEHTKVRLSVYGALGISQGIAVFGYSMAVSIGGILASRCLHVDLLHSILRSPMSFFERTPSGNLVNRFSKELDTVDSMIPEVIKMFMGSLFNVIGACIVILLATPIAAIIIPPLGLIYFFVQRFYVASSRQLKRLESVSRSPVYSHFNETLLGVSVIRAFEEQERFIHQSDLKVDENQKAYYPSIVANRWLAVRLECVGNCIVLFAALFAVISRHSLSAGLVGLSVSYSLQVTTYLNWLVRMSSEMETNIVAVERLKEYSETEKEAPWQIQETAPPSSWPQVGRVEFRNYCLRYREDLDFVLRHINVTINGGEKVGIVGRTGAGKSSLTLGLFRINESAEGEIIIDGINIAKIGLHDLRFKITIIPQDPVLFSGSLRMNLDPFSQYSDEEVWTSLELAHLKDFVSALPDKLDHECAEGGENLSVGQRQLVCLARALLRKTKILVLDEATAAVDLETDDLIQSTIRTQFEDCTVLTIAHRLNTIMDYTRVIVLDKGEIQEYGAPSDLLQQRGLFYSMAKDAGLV

| EC50 [1] | EC50 [2] | EC50 [3] | efflux ratio at 2 h, 100 µM [4] | SMILES | Activity [5] | Activity (HT-29) | Activity [6] |
| --- | --- | --- | --- | --- | --- | --- | --- |
| > 100 µM |  |  |  | COc1cc2c(cc1OC)CN(CCc1ccc(-c3nnc(/C=C/c4cc(OC)c(OC)c(OC)c4)o3)cc1)CC2 |  |  |  |
| > 100 µM | 950 nM |  |  | COc1cc2c(cc1OC)CN(CCc1ccc(-n3nnnc3-c3ccccc3OC)cc1)CC2 |  |  |  |
| > 100 µM |  | > 100 µM |  | COc1cc2c(cc1OC)CN(CCc1ccc(-c3nnc(-c4c(OC)cccc4OC)o3)cc1)CC2 |  |  |  |
| > 100 µM | 71 nM |  |  | COc1cc2c(cc1OC)CN(CCc1ccc(-c3nnc(-c4cc(OC)c(OC)c(OC)c4)o3)cc1)CC2 |  |  |  |
| > 100 µM | 12 nM | 53.6 µM | 5.4 | COc1cc2c(cc1OC)CN(CCc1ccc(-n3nnc(/C=C/c4cc(OC)c(OC)c(OC)c4)n3)cc1)CC2 | ~10% | ~10% |  |
| > 100 µM | 260 nM |  |  | COc1cc2c(cc1OC)CN(CCc1ccc(-n3nnc(-c4c(OC)c(OC)cc5ccccc45)n3)cc1)CC2 |  |  |  |
| > 100 µM | 440 nM | > 100 µM | 6.5 | COc1cc2c(cc1OC)CN(CCc1ccc(-c3nnc(-c4ccc(OC)c(OC)c4OC)o3)cc1)CC2 | ~10% | ~10% |  |
| > 100 µM |  | > 100 µM |  | COc1cc2c(cc1OC)CN(CCc1ccc(-c3nnc(-c4c(OC)ccc5ccccc45)o3)cc1)CC2 |  |  |  |
| > 100 µM | 260 nM |  |  | COc1cc2c(cc1OC)CN(CCc1ccc(-n3nnc(-c4cc(OC)c(OC)c(OC)c4)n3)cc1)CC2 |  |  |  |
| > 100 µM | 1060 nM | > 100 µM | 3.3 | COc1cc2c(cc1OC)CN(CCc1ccc(-n3nnnc3-c3c(OC)c(OC)cc4ccccc34)cc1)CC2 |  |  |  |
| 7.49 µM | 750 nM |  |  | COc1cc2c(cc1OC)CN(CCc1ccc(-n3nnnc3-c3ccc(OC)c(OC)c3OC)cc1)CC2 |  |  |  |
| > 100 µM | 400 nM | > 100 µM | 6.8 | COc1cc2c(cc1OC)CN(CCc1ccc(-c3nnc(-c4cccc(OC)c4OC)o3)cc1)CC2 | ~10% | ~10% |  |
| > 100 µM | 19 nM | > 100 µM | 6.3 | COc1cc2c(cc1OC)CN(CCc1ccc(-c3nnc(-c4ccccc4OC)o3)cc1)CC2 | ~10% | ~10% | 64.3% |
| > 100 µM | 5270 nM |  |  | COc1cc2c(cc1OC)CN(CCc1ccc(-n3nnnc3/C=C/c3cc(OC)c(OC)c(OC)c3)cc1)CC2 |  |  |  |
| > 100 µM | 750 nM |  |  | COc1cc2c(cc1OC)CN(CCc1ccc(-n3nnnc3-c3c(OC)ccc4ccccc34)cc1)CC2 |  |  |  |
| > 100 µM |  |  |  | COc1cc2c(cc1OC)CN(CCc1ccc(NC(=O)c3cccc4c(=O)c5cccc(OC)c5[nH]c34)cc1)CC2 |  |  |  |
| > 100 µM | 90 nM | > 100 µM | 4.5 | COc1cc2c(cc1OC)CN(CCc1ccc(-n3nnc(-c4c(OC)ccc5ccccc45)n3)cc1)CC2 | ~10% | ~10% |  |
| > 100 µM | 82 nM |  |  | COc1cc2c(cc1OC)CN(CCc1ccc(-n3nnc(-c4ccccc4OC)n3)cc1)CC2 |  |  |  |
| > 100 µM | 550 nM |  |  | COc1cc2c(cc1OC)CN(CCc1ccc(-n3nnc(-c4ccc(OC)c(OC)c4OC)n3)cc1)CC2 |  |  |  |
|  |  |  | 22 | COc1cc2c(cc1OC)CN(CCc1ccc(NC(=O)c3cc(OC)c(OC)cc3NC(=O)c3cnc4ccccc4c3)cc1)CC2 |  |  |  |
| > 100 µM | 140 nM |  |  | COc1cc2c(cc1OC)CN(CCc1ccc(-n3nnc(-c4cccc(OC)c4OC)n3)cc1)CC2 |  |  |  |
| > 100 µM |  |  |  | COc1cc2c(cc1OC)CN(CCc1ccc(-n3nnc(-c4c(OC)cccc4OC)n3)cc1)CC2 |  |  |  |
| 4.33 µM | 630 nM |  |  | COc1cc2c(cc1OC)CN(CCc1ccc(-n3nnnc3-c3cc(OC)c(OC)c(OC)c3)cc1)CC2 |  |  |  |
| > 100 µM | 46 nM | > 100 µM | 9.7 | COc1cc2c(cc1OC)CN(CCc1ccc(-c3nnc(-c4c(OC)c(OC)cc5ccccc45)o3)cc1)CC2 | ~10% | ~10% |  |

— ChEMBL document CHEMBL5625229 (Eur J Med Chem, 2023)
